The values below come from ChEMBL document CHEMBL2380254, “Optimization of tocotrienols as antiproliferative and antimigratory leads” (Eur J Med Chem, 2013).

Each structure is given as a SMILES string.

A short description of test [1]: Growth inhibition of human NCI-ADR-RES cells after 48 hrs by sulforhodamine B assay. Type of test: functional. The method in brief:
(§1)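 NCI-60 panel cells grown in RPMI 1640 with 5% FBS and 2 mM L-glutamine, seeded at 5000–40,000 cells/well and preincubated 24 h. Five 10-fold dilutions (0.001–100 µM) from DMSO stocks were added for 48 h at 37 °C. Adherent cells were fixed with cold TCA (10% final) for 60 min at 4 °C, stained with 0.4% SRB, and read at 515 nm. GI50 was set where 100×(T−T0)/(C−T0)=50.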
(In general: The SRB assay estimates cell density from bound dye.)

For another test, the system named is SNB-75. In words: Growth inhibition of human SNB75 cells assessed as cell growth at 10 uM after 48 hrs by sulforhodamine B assay. It is filed as functional. Particulars: SNB-75, 48 h, read-out: Activity. Put shortly: (§2)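 Single-dose NCI-60 test at 10 µM. Cells were grown in RPMI 1640 with 5% FBS and 2 mM L-glutamine, preincubated 24 h, with T0 plates TCA-fixed. Exposure was 48 h at 37 °C, 5% CO2. Cells were fixed with cold TCA (final 10%, 4 °C, 60 min), stained with SRB and read at 515 nm. Percent growth was taken relative to T0 and untreated control; negative values denote cell kill.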

Test [2] is described as follows: Growth inhibition of human HCC2998 cells assessed as cell growth at 10 uM after 48 hrs by sulforhodamine B assay. To be noted: HCC 2998, 48 h, read-out: Activity. It is filed as functional. The method in brief:
(§3)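 NCI-60 single-dose screen at 10 µM: cells in RPMI 1640 with 5% FBS, preincubated 24 h, then exposed 48 h at 37 °C. TCA fixation (16% final for suspension cells), SRB staining, absorbance 515 nm. Percent growth relative to time-zero and untreated control plates; negative values indicate cell kill.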

Another test has as its system HT-29. The experiment in a line: Growth inhibition of human HT-29 cells after 48 hrs by sulforhodamine B assay. Particulars: HT-29, 48 h. It is filed as functional. The method in brief:
(§4)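 NCI-60 screen: cells in RPMI 1640 with 5% FBS and 2 mM glutamine, 5000–40,000 cells/well, preincubated 24 h. Five concentrations (10-fold dilutions; 100 to 0.001 µM) applied for 48 h at 37 °C. TCA fixation, SRB stain, absorbance at 515 nm. Time-zero plates included; GI50 where 100×(T−T0)/(C−T0)=50.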

In the next test the test system is HOP-92. In words: Growth inhibition of human HOP92 cells after 48 hrs by sulforhodamine B assay. Type of test: functional. To be noted: HOP-92, 48 h. Put shortly:
as §4

The next test relates to A549. In words: Growth inhibition of human A549/ATCC cells assessed as cell growth at 10 uM after 48 hrs by sulforhodamine B assay. It is filed as functional. To be noted: A549, 48 h, read-out: Activity. Put shortly:
as §3

A further test has as its system PC-3. In words: Growth inhibition of human PC3 cells after 48 hrs by sulforhodamine B assay. It is filed as functional. Particulars: PC-3, 48 h. Put shortly:
as §1

For the next test, the system named is HL-60(TB). The experiment in a line: Growth inhibition of human HL-60(TB) cells assessed as cell growth at 10 uM after 48 hrs by sulforhodamine B assay. Type of test: functional. Particulars: HL-60, 48 h, read-out: Activity. The method in brief: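 NCI-60 single-dose screen run at 10 µM on HL-60(TB) suspension cells in RPMI 1640 with 5% FBS and 2 mM L-glutamine. Cells were preincubated for 24 h, with a time-zero plate fixed then. Exposure lasted 48 h at 37 °C. Settled cells were fixed with TCA (16% final), stained with SRB and read at 515 nm. Percent growth is relative to control and T0.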

The next test relates to U-251. In words: Growth inhibition of human U251 cells after 48 hrs by sulforhodamine B assay. Particulars: U-251, 48 h. It is filed as functional. Put shortly:
(§5)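 NCI-60 five-dose screen. Cells were grown in RPMI 1640 with 5% FBS and 2 mM L-glutamine, plated at 5000–40,000 cells/well and incubated 24 h before dosing, with T0 plates TCA-fixed. DMSO stocks were diluted to doses of […] and exposed 48 h at 37 °C, 5% CO2. Cells were fixed with cold TCA (final 10%, 60 min, 4 °C), stained with 0.4% SRB in 1% acetic acid for 10 min, solubilized in 10 mM trizma base and read at 515 nm. GI50 is where 100×(T−T0)/(C−T0)=50.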

Another test relates to SR. The experiment in a line: Growth inhibition of human SR cells after 48 hrs by sulforhodamine B assay. It is filed as functional. Put shortly:
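Suspension leukemia line in RPMI 1640 with 5% FBS and 2 mM L-glutamine, NCI-60 five-dose format ([…]), 48 h at 37 °C. Settled cells were fixed with 80% TCA (final 16%), stained with SRB and read at 515 nm. GI50 is where 100×(T−T0)/(C−T0)=50, with T0 measured at dosing.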

The test system of a further test is MCF7. The experiment in a line: Antiproliferative activity against human MCF7 cells by MTT assay. It is filed as functional, cell-based. Put shortly: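 Cells plated at 8 × 10^3/well (MDA-MB-231) or 10^4/well (MCF7) in 96-well plates. Compounds fed in media with 5% FBS (MDA-MB-231) or 1% FBS (MCF7). MTT read-out of viable cells.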
For orientation: Tetrazolium dyes change colour on reduction, which living cells bring about.

A further test relates to SNB-19. In words: Growth inhibition of human SNB19 cells assessed as cell growth at 10 uM after 48 hrs by sulforhodamine B assay. It is filed as functional. Particulars: SNB-19, 48 h, read-out: Activity. Put shortly: as §2
Another test relates to UACC-257. In words: Growth inhibition of human UACC257 cells after 48 hrs by sulforhodamine B assay. To be noted: UACC-257, 48 h. Type of test: functional. Put shortly: as §5
Another test has as its system OVCAR-8. In words: Growth inhibition of human OVCAR8 cells assessed as cell growth at 10 uM after 48 hrs by sulforhodamine B assay. It is filed as functional. Particulars: OVCAR-8, 48 h, read-out: Activity. Put shortly: (§6)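 Single-dose NCI-60 screen: adherent cells in RPMI 1640 with 5% FBS were exposed to 10 µM for 48 h at 37 °C after a 24 h preincubation. They were fixed in situ with cold TCA (10% final), stained with 0.4% SRB in 1% acetic acid, solubilized in 10 mM Tris base, and read at 515 nm. Percent growth was taken relative to time-zero and control plates.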

The next test relates to NCI-H322M. In words: Growth inhibition of human NCI-H322M cells assessed as cell growth at 10 uM after 48 hrs by sulforhodamine B assay. Type of test: functional. To be noted: read-out: Activity. Put shortly:
as §6

Another test deals with ACHN. The experiment in a line: Growth inhibition of human ACHN cells assessed as cell growth at 10 uM after 48 hrs by sulforhodamine B assay. Type of test: functional. Particulars: read-out: Activity. Put shortly: as §3
The subject of a further test is HCT-116. In words: Growth inhibition of human HCT116 cells after 48 hrs by sulforhodamine B assay. Type of test: functional. Particulars: HCT-116, 48 h. The method in brief: as §4
Another test relates to NCI-H460. The experiment in a line: Growth inhibition of human NCI-H460 cells assessed as cell growth at 10 uM after 48 hrs by sulforhodamine B assay. Type of test: functional. To be noted: NCI-H460, 48 h, read-out: Activity. Put shortly: as §6
The subject of a further test is SK-OV-3. In words: Growth inhibition of human SKOV3 cells assessed as cell growth at 10 uM after 48 hrs by sulforhodamine B assay. Type of test: functional. To be noted: SK-OV-3, 48 h, read-out: Activity. The method in brief:
as §2

For a further test, the system named is KM12. In words: Growth inhibition of human KM12 cells assessed as cell growth at 10 uM after 48 hrs by sulforhodamine B assay. Particulars: KM12, 48 h, read-out: Activity. It is filed as functional. Put shortly:
as §3

Test [3] can be described thus: Growth inhibition of human EKVX cells after 48 hrs by sulforhodamine B assay. Type of test: functional. Put shortly:
as §4

The next test deals with DU-145. The experiment in a line: Growth inhibition of human DU145 cells after 48 hrs by sulforhodamine B assay. Particulars: DU-145, 48 h. It is filed as functional. Put shortly:
as §4

In the case of `CC(C)=CCC/C(C)=C/CC/C(C)=C/CC[C@]1(C)CCc2c3c(cc(C)c2O1)OCN(CCCCCCO)C3`, the GI50 in test [1] is 1130 nM; in the test on HT-29, 720 nM; in the test with HOP-92 it was 1050 nM; with PC-3, 1240 nM; in the test on U-251, 536 nM; with SR it was 670 nM. In addition, the GI50 in the test with UACC-257 is 620 nM; with HCT-116, 659 nM; in test [3], 5310 nM; in the test with DU-145 it was 1000 nM. For the same compound, the growth at 10 µM with SNB-75 is -1.37%; in test [2] it was -89.1%; with A549, -34.7%; with HL-60(TB), -24.5%; in the test with SNB-19, -6.48%; in the test on OVCAR-8, -62.8%. The growth at 10 µM in the test on NCI-H322M is -61%; in the test with ACHN, -39.7%; with NCI-H460 it was -15.7%; in the test on SK-OV-3, -37.2%; in the test on KM12, -79.1%. In addition, the half-maximal inhibitory concentration (IC50) with MCF7 was > 20000 nM.

A word on the GI50: it is the concentration giving 50% growth inhibition. The IC50 is the concentration at which inhibition is half-maximal. Low values mean higher potency, high ones lower potency.
